Laboratory results as given in publication PMC6634314 (Cell chemical biology, 2019).

Columns and labels:
MARK2 = assay: MIB washout assay; format: binding, Human; details: H23 cells, 1 μM 4h, MIB pulldown ratio SM1-71/SM1-71-R
PIK3R4 = assay: MIB washout assay; format: binding, Human; details: H23 cells, 1 μM 4h, MIB pulldown ratio SM1-71/SM1-71-R
CSNK2A1 = assay: MIB washout assay; format: binding, Human; details: H23 cells, 1 μM 4h, MIB pulldown ratio SM1-71/SM1-71-R
ACVR1 = assay: MIB washout assay; format: binding, Human
EPHB2 = assay: MIB washout assay; format: binding, Human; details: H23 cells, 1 μM 4h, MIB pulldown ratio SM1-71/SM1-71-R
CSNK1E = assay: MIB washout assay; format: binding, Human; details: H23 cells, 1 μM 4h, MIB pulldown ratio SM1-71/SM1-71-R
MAP2K1 [1] = molecular target: MAP2K1 (Homo sapiens, UniProt Q02750); assay: mass shift assay; format: binding; details: incubated 4 and 24h
How it was run: (§1)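 Kinase protein at 0.12 mM in 10 mM HEPES pH 7.5, 500 mM NaCl, incubated with 0.2 mM test compound at 4°C for 4 h and 24 h. Samples were diluted in 0.1% formic acid and desalted on a C3 pre-column. ESI-TOF was run in positive mode at 120 V, and intact mass was obtained by deconvolution to detect the adduct.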

BMP2K = BMP2K (Homo sapiens, UniProt Q9NSY1); assay: MIB washout assay; format: binding; details: H23 cells, 1 μM 4h, MIB pulldown ratio SM1-71/SM1-71-R
GAK = molecular target: T1, GAK (Homo sapiens, UniProt O14976); assay: mass shift assay; format: binding; details: incubated 4 and 24h
T1 sequence (O14976 1-1311): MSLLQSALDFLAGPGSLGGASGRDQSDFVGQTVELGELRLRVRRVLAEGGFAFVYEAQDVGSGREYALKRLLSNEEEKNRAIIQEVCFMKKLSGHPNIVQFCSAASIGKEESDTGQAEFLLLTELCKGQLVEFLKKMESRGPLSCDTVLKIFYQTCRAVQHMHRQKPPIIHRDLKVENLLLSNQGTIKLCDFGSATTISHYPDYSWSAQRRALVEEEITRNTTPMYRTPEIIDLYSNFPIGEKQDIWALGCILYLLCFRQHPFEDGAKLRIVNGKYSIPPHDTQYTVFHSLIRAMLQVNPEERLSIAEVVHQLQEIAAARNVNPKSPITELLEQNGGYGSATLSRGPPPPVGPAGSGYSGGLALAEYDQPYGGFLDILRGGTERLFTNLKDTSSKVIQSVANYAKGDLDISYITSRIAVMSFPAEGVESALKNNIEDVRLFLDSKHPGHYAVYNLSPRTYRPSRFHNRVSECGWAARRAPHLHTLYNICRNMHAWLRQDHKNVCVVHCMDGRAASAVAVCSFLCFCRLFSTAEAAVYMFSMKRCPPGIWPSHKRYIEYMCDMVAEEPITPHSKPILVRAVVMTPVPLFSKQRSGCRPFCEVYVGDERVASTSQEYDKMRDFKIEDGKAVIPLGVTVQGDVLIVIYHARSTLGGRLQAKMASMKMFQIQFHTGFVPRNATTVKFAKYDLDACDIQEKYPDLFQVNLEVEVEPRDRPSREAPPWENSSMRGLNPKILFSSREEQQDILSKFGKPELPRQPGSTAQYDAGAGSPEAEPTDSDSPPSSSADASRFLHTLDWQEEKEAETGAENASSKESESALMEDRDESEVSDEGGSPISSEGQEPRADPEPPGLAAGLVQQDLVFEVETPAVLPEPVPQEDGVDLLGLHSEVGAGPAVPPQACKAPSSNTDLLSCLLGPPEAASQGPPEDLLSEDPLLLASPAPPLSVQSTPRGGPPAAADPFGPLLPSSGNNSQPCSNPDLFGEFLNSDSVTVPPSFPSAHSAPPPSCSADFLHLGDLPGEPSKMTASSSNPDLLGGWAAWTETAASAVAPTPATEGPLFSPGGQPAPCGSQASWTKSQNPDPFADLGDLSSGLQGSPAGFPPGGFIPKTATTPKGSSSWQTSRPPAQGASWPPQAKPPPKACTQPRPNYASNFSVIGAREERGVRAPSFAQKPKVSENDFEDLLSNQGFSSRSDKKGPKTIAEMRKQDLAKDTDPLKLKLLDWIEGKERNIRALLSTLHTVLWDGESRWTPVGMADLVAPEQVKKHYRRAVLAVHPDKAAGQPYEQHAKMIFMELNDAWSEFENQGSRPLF
How it was run: as §1

FYN = assay: MIB washout assay; format: binding, Human; details: H23 cells, 1 μM 4h, MIB pulldown ratio SM1-71/SM1-71-R
HCK = assay: MIB washout assay; format: binding, Human; details: H23 cells, 1 μM 4h, MIB pulldown ratio SM1-71/SM1-71-R
ACVR1B = assay: MIB washout assay; format: binding, Human; details: H23 cells, 1 μM 4h, MIB pulldown ratio SM1-71/SM1-71-R
MET = assay: MIB washout assay; format: binding, Human; details: H23 cells, 1 μM 4h, MIB pulldown ratio SM1-71/SM1-71-R
YES1 = YES1 (Homo sapiens, UniProt P07947); assay: MIB washout assay; format: binding; details: H23 cells, 1 μM 4h, MIB pulldown ratio SM1-71/SM1-71-R
MAP2K2 = assay: MIB washout assay; format: binding, Human; details: H23 cells, 1 μM 4h, MIB pulldown ratio SM1-71/SM1-71-R
PRKD3 = assay: MIB washout assay; format: binding, Human; details: H23 cells, 1 μM 4h, MIB pulldown ratio SM1-71/SM1-71-R
GSK3B = GSK3B (Homo sapiens, UniProt P49841); assay: mass shift assay; format: binding; details: incubated 4 and 24h
How it was run: as §1

MAP2K1 [2] = assay: MIB washout assay; format: binding, Human; details: H23 cells, 1 μM 4h, MIB pulldown ratio SM1-71/SM1-71-R

Chain of YES1 (P07947 whole entry): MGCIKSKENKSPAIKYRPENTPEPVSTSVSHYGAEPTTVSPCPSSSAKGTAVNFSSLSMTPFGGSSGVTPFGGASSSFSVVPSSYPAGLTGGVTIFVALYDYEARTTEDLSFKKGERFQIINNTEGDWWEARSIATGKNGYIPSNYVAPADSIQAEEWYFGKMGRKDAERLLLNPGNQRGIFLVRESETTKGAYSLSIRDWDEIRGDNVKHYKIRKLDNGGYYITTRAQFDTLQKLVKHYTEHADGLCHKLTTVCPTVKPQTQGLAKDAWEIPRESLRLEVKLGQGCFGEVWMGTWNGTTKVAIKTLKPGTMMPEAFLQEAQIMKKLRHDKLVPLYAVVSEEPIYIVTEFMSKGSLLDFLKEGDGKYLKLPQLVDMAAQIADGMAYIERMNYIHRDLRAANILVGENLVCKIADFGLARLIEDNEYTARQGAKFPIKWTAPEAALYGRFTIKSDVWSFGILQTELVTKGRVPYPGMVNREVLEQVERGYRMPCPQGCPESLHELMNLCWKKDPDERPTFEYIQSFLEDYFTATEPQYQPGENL
Chain of BMP2K (Q9NSY1 whole entry): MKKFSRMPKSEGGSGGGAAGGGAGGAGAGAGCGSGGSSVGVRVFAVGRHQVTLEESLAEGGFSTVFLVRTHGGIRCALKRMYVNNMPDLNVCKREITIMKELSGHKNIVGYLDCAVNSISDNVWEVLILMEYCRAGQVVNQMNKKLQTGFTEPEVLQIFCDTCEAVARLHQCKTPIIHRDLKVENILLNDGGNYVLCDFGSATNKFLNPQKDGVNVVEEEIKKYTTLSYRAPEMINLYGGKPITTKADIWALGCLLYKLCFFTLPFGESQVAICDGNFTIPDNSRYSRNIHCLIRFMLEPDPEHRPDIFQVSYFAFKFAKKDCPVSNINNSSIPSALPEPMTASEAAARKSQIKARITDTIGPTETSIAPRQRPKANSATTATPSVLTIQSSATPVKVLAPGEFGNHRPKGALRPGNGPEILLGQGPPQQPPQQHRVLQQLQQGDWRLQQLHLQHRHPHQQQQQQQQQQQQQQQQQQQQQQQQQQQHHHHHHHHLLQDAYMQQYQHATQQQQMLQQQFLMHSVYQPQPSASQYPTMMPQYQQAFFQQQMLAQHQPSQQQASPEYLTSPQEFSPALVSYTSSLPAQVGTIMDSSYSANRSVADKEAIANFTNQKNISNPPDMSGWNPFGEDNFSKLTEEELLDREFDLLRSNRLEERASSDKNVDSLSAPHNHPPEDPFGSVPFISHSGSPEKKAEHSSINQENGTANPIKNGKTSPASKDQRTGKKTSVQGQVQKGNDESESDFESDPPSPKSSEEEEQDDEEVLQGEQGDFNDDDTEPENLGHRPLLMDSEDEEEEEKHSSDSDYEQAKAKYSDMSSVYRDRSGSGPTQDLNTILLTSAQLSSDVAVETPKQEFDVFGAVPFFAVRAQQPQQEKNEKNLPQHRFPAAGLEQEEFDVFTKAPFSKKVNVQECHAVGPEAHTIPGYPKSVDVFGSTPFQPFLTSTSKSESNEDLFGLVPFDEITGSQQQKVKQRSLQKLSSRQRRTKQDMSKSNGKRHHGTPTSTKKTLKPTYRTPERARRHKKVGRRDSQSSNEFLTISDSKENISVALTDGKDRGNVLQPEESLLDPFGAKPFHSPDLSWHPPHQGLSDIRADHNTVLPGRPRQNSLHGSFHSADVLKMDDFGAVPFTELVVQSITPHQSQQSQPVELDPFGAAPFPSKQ
Chain of GSK3B (P49841 whole entry, species assumed): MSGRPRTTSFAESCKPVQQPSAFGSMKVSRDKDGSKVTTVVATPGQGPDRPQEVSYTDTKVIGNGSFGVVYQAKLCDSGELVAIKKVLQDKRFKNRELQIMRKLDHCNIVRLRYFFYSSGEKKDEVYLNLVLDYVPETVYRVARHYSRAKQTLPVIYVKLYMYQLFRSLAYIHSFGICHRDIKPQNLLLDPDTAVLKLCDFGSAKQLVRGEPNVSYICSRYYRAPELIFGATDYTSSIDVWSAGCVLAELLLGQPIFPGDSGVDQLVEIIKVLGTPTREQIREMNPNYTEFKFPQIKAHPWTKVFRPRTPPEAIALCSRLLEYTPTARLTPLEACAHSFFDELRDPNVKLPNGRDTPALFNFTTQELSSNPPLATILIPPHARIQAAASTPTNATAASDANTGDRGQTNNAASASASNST
Chain of MAP2K1 (Homo sapiens, UniProt Q02750) (Q02750 whole entry, species assumed): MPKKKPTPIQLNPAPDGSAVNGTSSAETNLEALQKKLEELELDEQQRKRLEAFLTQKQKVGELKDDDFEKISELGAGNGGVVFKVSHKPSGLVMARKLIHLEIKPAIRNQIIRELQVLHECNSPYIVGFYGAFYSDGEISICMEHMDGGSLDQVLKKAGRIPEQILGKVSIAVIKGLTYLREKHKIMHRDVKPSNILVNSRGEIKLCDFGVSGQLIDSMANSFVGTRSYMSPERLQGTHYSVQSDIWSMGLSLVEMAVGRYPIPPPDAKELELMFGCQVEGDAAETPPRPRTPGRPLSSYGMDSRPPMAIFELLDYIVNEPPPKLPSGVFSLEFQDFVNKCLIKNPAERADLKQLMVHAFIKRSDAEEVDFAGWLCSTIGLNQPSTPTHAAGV

## C=CC(=O)Nc1ccccc1Nc1nc(Nc2ccc(N3CCN(C)CC3)cc2)ncc1Cl [SM1-71]
MARK2; 0h post-washout
  BI-0h: 0.74
MARK2; 6h post-washout
  BI-6h: 1.13
PIK3R4; 0h post-washout
  BI-0h: 0.36
PIK3R4; 6h post-washout
  BI-6h: 0.47
CSNK2A1; 0h post-washout
  BI-0h: 0.8
CSNK2A1; 6h post-washout
  BI-6h: 0.64
ACVR1; H23 cells, 1 μM 4h, 0h post-washout, MIB pulldown ratio SM1-71/SM1-71-R
  BI-0h: 0.81
ACVR1; H23 cells, 1 μM 4h, 6h post-washout, MIB pulldown ratio SM1-71/SM1-71-R
  BI-6h: 0.3
ACVR1; class from BI 0h and 6h
  Binding: Weakly Irreversible
EPHB2; 0h post-washout
  BI-0h: 0.7
EPHB2; 6h post-washout
  BI-6h: 0.5
CSNK1E; 0h post-washout
  BI-0h: 0.79
CSNK1E; 6h post-washout
  BI-6h: 0.58
MAP2K1 [1]
  covalent adduct formation (mass shift): formed covalent adducts
BMP2K; 0h post-washout
  BI-0h: 0.23
BMP2K; 6h post-washout
  BI-6h: 0.27
GAK
  covalent adduct formation (mass shift): formed covalent adducts
FYN; 0h post-washout
  BI-0h: 0.81
FYN; 6h post-washout
  BI-6h: 0.91
HCK; 0h post-washout
  BI-0h: 1.3
HCK; 6h post-washout
  BI-6h: 0.85
ACVR1B; 0h post-washout
  BI-0h: 0.9
ACVR1B; 6h post-washout
  BI-6h: 0.92
MET; 0h post-washout
  BI-0h: 0.75
MET; 6h post-washout
  BI-6h: 0.53
YES1; 0h post-washout
  BI-0h: 0.21
YES1; 6h post-washout
  BI-6h: 0.1
MAP2K2; 0h post-washout
  BI-0h: 0.03
MAP2K2; 6h post-washout
  BI-6h: 0.18
PRKD3; 0h post-washout
  BI-0h: 0.59
PRKD3; 6h post-washout
  BI-6h: 0.72
GSK3B
  covalent adduct formation (mass shift): formed covalent adducts
MAP2K1 [2]; 0h post-washout
  BI-0h: 0.05
MAP2K1 [2]; 6h post-washout
  BI-6h: 0.36
